In article PMC4879609 (Molecular microbiology, 2016):
Where “and” joins values, the source holds several entries; their conditions need not be identical. Equal entries are not always repeated. Where two headings read alike, the source gives them in different places.

Legend:
[1] = target: T1, LdIMPDH (Leishmania donovani, UniProt P21620); assay: Rate zonal centrifugation, quaternary structure of LdIMPDH; set-up: species or system L. donovani; settings: saturating nucleotide, glycerol gradient
[2] = target: T2, LmGMPR (Leishmania major, UniProt Q4QEB3); assay: Steady-state kinetic analysis of LmGMPR; format: biochemical, L. major; settings: for Increase in NADPH Km value: saturating concentrations of GMP
T2 sequence (Q4QEB3 1-492): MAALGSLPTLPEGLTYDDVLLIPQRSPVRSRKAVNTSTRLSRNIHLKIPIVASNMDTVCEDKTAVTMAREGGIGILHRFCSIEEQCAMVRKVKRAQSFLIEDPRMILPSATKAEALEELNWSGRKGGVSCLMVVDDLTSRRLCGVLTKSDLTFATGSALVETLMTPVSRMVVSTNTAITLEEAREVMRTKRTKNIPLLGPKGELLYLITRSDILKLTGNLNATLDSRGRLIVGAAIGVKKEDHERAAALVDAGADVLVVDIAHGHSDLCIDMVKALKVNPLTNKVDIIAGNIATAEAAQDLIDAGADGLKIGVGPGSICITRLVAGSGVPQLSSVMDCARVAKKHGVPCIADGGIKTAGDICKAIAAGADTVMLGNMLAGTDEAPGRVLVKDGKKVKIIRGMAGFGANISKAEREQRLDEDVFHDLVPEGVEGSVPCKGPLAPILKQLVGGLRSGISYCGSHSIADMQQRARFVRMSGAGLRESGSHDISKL

[3] = target: T2, LmGMPR; assay: Fluorescence titration of nucleotide binding to full length LmGMPR; set-up: species or system L. major
[4] = target: LmGMPR CBS domain (His6-gmpr92-222) (Leishmania major, UniProt Q4QEB3); assay: Intrinsic fluorescence binding to LmGMPR CBS domain; set-up: species or system L. major
[5] = target: T1, LdIMPDH; assay: biochemical; format: binding
[6] = target: LdIMPDH CBS domain (His6-impdh112-223) (Leishmania donovani, UniProt P21620); assay: Intrinsic fluorescence binding to LdIMPDH CBS domain; set-up: species or system L. donovani
[7] = target: T2, LmGMPR; assay: Rate zonal centrifugation, quaternary structure of LmGMPR; set-up: species or system L. major; settings: saturating (1.0 mM) nucleotide, 5–40% glycerol gradient
Outline: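 Recombinant LmGMPR expressed in GMPR-deficient E. coli and purified by ammonium sulfate fractionation and Cibacron blue chromatography. Spun at 34,000 rpm for 16 h at 4 °C; 50 μg bovine hemoglobin as internal standard.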

[8] = target: T1, LdIMPDH; settings: read-out: inhibition constant (Ki); ref Dobie et al., 2007; cited from earlier work
[9] = tested on: Leishmania; assay: Leishmania growth in media with defined purine source in presence of MPA; format: cell-based; settings: media supplemented with either guanine or xanthine (Fig. S2)
[10] = target: eukaryotic IMPDH enzymes, including human and Leishmania; settings: literature values; cited from earlier work
[11] = target: Leishmania major guanosine 5'-monophosphate reductase (Leishmania major); assay: rate zonal centrifugation on a glycerol gradient
[12] = target: the molecule itself; assay: rate zonal centrifugation on a glycerol gradient
[13] = target: the molecule itself; assay: rate zonal centrifugation on a glycerol gradient; remark: listed apart in the source
[14] = read-out: Kd1, 26 μM LmGMPR, no NADPH, fluorescence at 335 nm
[15] = 20 μM LdIMPDH, single phase binding isotherm

In the case of `Nc1ncnc2c1ncn2[C@@H]1O[C@H](COP(=O)(O)O)[C@@H](O)[C@H]1O` [AMP], the “Quaternary structure of LdIMPDH” value [1] is reported as “tetrameric structure”.

In the case of `Nc1ncnc2c1ncn2[C@@H]1O[C@H](COP(=O)(O)OP(=O)(O)OP(=O)(O)O)[C@@H](O)[C@H]1O` [ATP], the “Decrease in Vmax value” ([2]; 1.0 mM ATP) is reported as ~ 4 fold, the “Increase in GMP Ks (Km) value” ([2]; 1.0 mM ATP) is reported as 10 fold and ~ 10 fold and the “Increase in NADPH Km value” [2] is reported as ~ 2 fold. For the same molecule, the Kd [3, 14] was 87 ± 24 µM, the Binding saturation ([4]; up to 3.0 mM) was “saturation binding was not attained” and the Kd [5, 15] was 130 ± 11 µM. For the same molecule, the Kd ([6]; intrinsic fluorescence changes) was 148 ± 19 µM, the “Quaternary structure of LmGMPR” value [7] was “monomeric and dimeric forms” and the “Quaternary structure of LdIMPDH” value [1] was “tetrameric structure”.

In the case of `Nc1nc2c(ncn2[C@@H]2O[C@H](COP(=O)(O)O)[C@@H](O)[C@H]2O)c(=O)[nH]1` [GMP, guanosine 5′-monophosphate], the Kd [3] is reported as 20 ± 2 µM, the Kd [4] is reported as 333 ± 27 µM and the Kd [5] is reported as 66 ± 7 µM. For the same molecule, the “Quaternary structure of LmGMPR” value [7] was “stabilized the formation of the LmGMPR tetramer”, the “Quaternary structure of LdIMPDH” value [1] was “tetrameric structure” and the Ki [8] was ~200 µM.

In the case of `Nc1nc2c(ncn2[C@@H]2O[C@H](COP(=O)(O)OP(=O)(O)OP(=O)(O)O)[C@@H](O)[C@H]2O)c(=O)[nH]1` [GTP], the “Decrease in GMP Ks value” ([2]; 10 μM GTP) is reported as ~ 3 fold, the “Increase in Vmax value” ([2]; 10 μM GTP) is reported as ~ 8 fold and the “Increase in NADPH Km value” [2] is reported as ~ 2 fold. The “Utilization as substrate by LmGMPR” value ([2]; steady state kinetic analysis) was “not utilized as a substrate”, the Kd [3, 14] was 16 ± 1 µM and the Kd ([4]; single phase binding isotherm, 35 μM His6-gmpr92-222) was 188 ± 19 µM. For the same molecule, the Kd [5, 15] was 67 ± 5 µM and the “Quaternary structure of LmGMPR” value [7] was “stabilized the formation of the LmGMPR tetramer”.

For `COc1c(C)c2c(c(O)c1C/C=C(\C)CCC(=O)O)C(=O)OC2` [MPA, mycophenolic acid], the Ki [2] was ~20 µM, the “Mode of inhibition of LmGMPR” value [2] was “competitive inhibitor of NADPH” and the “Effect on parasite growth” value [9] was “refractory to MPA”. The Ki [10] was 4 to 20 nM.

With `[Mg+2]` [Mg^2+] the “Effect on LmGMPR enzymatic activity” value ([2]; added to the reaction buffer) was “no significant affect on enzymatic activity”.

With `NC(=O)C1=CN([C@@H]2O[C@H](COP(=O)(O)OP(=O)(O)OC[C@H]3O[C@@H](n4cnc5c(N)ncnc54)[C@H](O)[C@@H]3O)[C@@H](O)[C@H]2O)C=CC1` [NADH] the “Use as hydride donor for reductive deamination of GMP” value ([2]; NADH up to 5.0 mM) was “failed to induce the reductive deamination of GMP”.

`NC(=O)C1=CN([C@@H]2O[C@H](COP(=O)(O)OP(=O)(O)OC[C@H]3O[C@@H](n4cnc5c(N)ncnc54)[C@H](OP(=O)(O)O)[C@@H]3O)[C@@H](O)[C@H]2O)C=CC1` [NADPH] showed a Kd ([3]; absence of GMP, shift of NADPH emission λmax, excitation 340 nm, equation 3) of 27 ± 4 µM.

With `O=c1[nH]cnc2nc[nH]c12` [hypoxanthine] the “Binding to LdIMPDH” value ([5]; concentration of 2.0 mM) was “no significant binding” and the “Binding to LdIMPDH CBS domain” value [6] was “no saturable binding”.

Molecule “Leishmania major guanosine 5'-monophosphate reductase (enzyme)” has a stoichiometry N [11] of 2.

B1: Leishmania donovani inosine 5'-monophosphate dehydrogenase (enzyme, UniProt P21620 1-514, looked up)
chain: MATNNANYRIKTIKDGCTAEELFRGDGLTYNDFIILPGFIDFGAADVNISGQFTKRIRLHIPIVSSPMDTITENEMAKTMALMGGVGVLHNNCTVERQVEMVKSVKAYRNGFISKPKSVPPNTPISNIIRIKEEKGISGILVTENGDPHGKLLGIVCTKDIDYVKNKDTPVSAVMTRREKMTVERAPIQLEEAMDVLNRSRYGYLPIVNENDEVVNLCSRRDAVRARDYPHSTLDKSGRLICAAATSTRPEDKRRVAALADVGVDVLVLDSSQGNTIYQIAFIKWVKSTYPHLEVVAGNVVTQDQAKNLIDAGADGIRIGMGSGSICITQEVLACGRPQGTAVYKVAQYCASRGVPCTADGGLRQVGDICKALAIGANCAMLGGMLSGTTETPGEYFFKGGVRLKVYRGMGSLEAMSQGKESGKRYLSENEAVQVAQGVSGNVVDKGSAAKLIAYVSKGLQQSAQDIGEISFDAIREKMYAGQVLFSRRSPTAQGEGGVHSLHSYEKKLFAAKM
With B1 the “stoichiometry N” value [12] was 4 and the “stoichiometry N” value [13] was 2.
